How the values were obtained:
[1] = target: Melanocortin 1 receptor (Rana pipiens); assay: Effective concentration for the effect of Melanocortin 1 receptor in the frog skin.
[2] = target: T1, Melanocyte-stimulating hormone receptor (Homo sapiens, UniProt Q01726); assay: Effective concentration against Melanocortin 1 receptor transfected into L-cells was determined by concentration of peptide for 50% maximal cAMP generation; format: functional
Outline: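 Human MC1R stably transfected into mouse L-cells, grown to confluence. Stopped with ice-cold ethanol. cAMP in the dried supernatant measured by competitive binding kit. Value is concentration for 50% maximal cAMP generation; n = 4.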

[3] = Relative rate determined by setting MTII equal to 1 and dividing the apparent k-1 by the MTII value; format: ADME
[4] = target: T1, Melanocyte-stimulating hormone receptor; assay: The concentration that inhibits 50% specific binding was determined against the Melanocortin 1 receptor
Outline: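 Cloned human MC1R stably expressed in L-cells, grown to confluence. Cells washed in binding buffer (MEM, 25 mM HEPES pH 7.4, 0.2% BSA, phenanthroline, leupeptin, bacitracin). Cells washed, lysed in NaOH/Triton, gamma counted.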

T1 sequence (Q01726 whole entry): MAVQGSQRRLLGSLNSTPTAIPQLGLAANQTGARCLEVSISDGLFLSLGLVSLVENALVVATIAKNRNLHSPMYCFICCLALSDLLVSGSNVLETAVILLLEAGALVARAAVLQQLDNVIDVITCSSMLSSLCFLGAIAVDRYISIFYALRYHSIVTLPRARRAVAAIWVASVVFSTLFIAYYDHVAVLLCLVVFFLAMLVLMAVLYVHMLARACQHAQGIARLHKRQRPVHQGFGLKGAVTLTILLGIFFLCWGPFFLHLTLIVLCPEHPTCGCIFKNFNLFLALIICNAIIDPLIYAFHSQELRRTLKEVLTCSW

CCCC[C@H](NC(C)=O)C(=O)N[C@H]1CC(=O)NCCCCC(C(N)=O)NC(=O)C([C@@H](C)c2c[nH]c3ccccc23)NC(=O)[C@H](CCCN=C(N)N)NC(=O)C(Cc2ccccc2)NC(=O)[C@H](Cc2c[nH]cn2)NC1=O (single isomer, unassigned)
EC50 [1]: 0.44 nM
EC50 [2]: 0.3 nM
Relative dissociation rate [3]: 0.75
IC50 [4]: 0.5 nM

CCCC[C@H](NC(C)=O)C(=O)N[C@H]1CC(=O)NCCCCC(C(N)=O)NC(=O)C([C@H](C)c2c[nH]c3ccccc23)NC(=O)[C@H](CCCN=C(N)N)NC(=O)C(Cc2ccccc2)NC(=O)[C@H](Cc2c[nH]cn2)NC1=O (single isomer, unassigned)
EC50 [1]: 28.6 nM
EC50 [2]: 3 nM
Relative dissociation rate [3]: 2.5
IC50 [4]: 15 nM

CCCC[C@H](NC(C)=O)C(=O)N[C@@H](CC(=O)O)C(=O)N[C@@H](Cc1c[nH]cn1)C(=O)N[C@@H](Cc1ccccc1)C(=O)N[C@@H](CCCN=C(N)N)C(=O)N[C@@H](C(=O)N[C@@H](CCCCN)C(N)=O)[C@H](C)c1c[nH]c2ccccc12
EC50 [2]: 0.4 nM
Relative dissociation rate [3]: 2.33
IC50 [4]: 2 nM

CCCC[C@H](NC(C)=O)C(=O)N[C@H]1CC(=O)NCCCCC(C(N)=O)NC(=O)[C@@H]([C@@H](C)c2c[nH]c3ccccc23)NC(=O)[C@H](CCCN=C(N)N)NC(=O)C(Cc2ccccc2)NC(=O)[C@H](Cc2c[nH]cn2)NC1=O (single isomer, unassigned)
EC50 [1]: 0.06 nM
EC50 [2]: 1 nM
Relative dissociation rate [3]: 2.58
IC50 [4]: 3 nM

Source: ChEMBL document CHEMBL1128196, “Topographical modification of melanotropin peptide analogues with beta-methyltryptophan isomers at position 9 leads to differential potencies and prolonged biological activities” (J Med Chem, 1995)
